Consider three compounds from ChEMBL document CHEMBL3259780, “3-Substituted-N-(4-hydroxynaphthalen-1-yl)arylsulfonamides as a novel class of selective Mcl-1 inhibitors: structure-based design, synthesis, SAR, and biological evaluation” (J Med Chem, 2014).

One test has as its target Bcl-2-like protein 1 (Homo sapiens, UniProt Q07817). Nature of the test: Displacement of Flu-BID/FAM-BID from His-tagged BCLX-L (1 to 209) (unknown origin) expressed in Escherichia coli BL21(DE3) after 3 hrs by fluorescence polarization assay. Background: Fluorescence polarisation rises when a labelled molecule tumbles more slowly, as on binding a larger partner.
Test [1] deals with T1, Induced myeloid leukemia cell differentiation protein Mcl-1 (Homo sapiens, UniProt Q07820). Nature of the test: Inhibition of FITC-labeled MCL1 (unknown origin) after 5 mins by fluorescence polarization assay.
In test [2] the target is T2, Apoptosis regulator Bcl-2 (Homo sapiens, UniProt P10415). The settings on record: lymphoma, 0.1 to 10 uM.
In test [3] the target is T1, Induced myeloid leukemia cell differentiation protein Mcl-1. The test can be described thus: Inhibition of MCL1 (unknown origin) overexpressed in E-mu-myc transgenic mouse lymphoma cells assessed as induction of cell death at 0.1 to 10 uM after 15 to 18 hrs by flow cytometric analysis. The class given is cell-based. The method in brief:
(§1)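 Eμ-myc transgenic mouse lymphoma cells retrovirally transduced to overexpress Mcl-1 or Bcl-2, seeded at 0.5 × 10^6 cells/well. Cells were treated at varying concentrations for 15–18 h and stained with violet LIVE/DEAD fixable dead-cell dye. Percent stained (dead) cells was measured by flow cytometry. Means ± SEM from 3–7 independent experiments.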
A general note: A flow cytometer gives signals particle by particle.

The subject of test [4] is HL-60. Nature of the test: Induction of apoptosis in human HL60 cells assessed as caspase-3 activation at 2.5 uM […] by DEVD-AFC-based fluorometric assay. The class given is functional, cell-based.
The target in test [5] is Induced myeloid leukemia cell differentiation protein Mcl-1 homolog (Mus musculus) (UniProt P97287). Nature of the test: Inhibition of MCL1 in wild-type MEF assessed as induction of BAX/BAK-dependent cell death after 15 hrs by propidium iodide staining-based flow cytometric analysis. The method in brief: (§2)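 Wild-type and Bax/Bak double-knockout MEFs were grown in DMEM with 10% FBS, seeded at 0.5 × 10^6 cells/well and allowed to adhere. Cells were exposed to increasing concentrations for 15 h, harvested, washed in PBS and stained with 0.025 mg/mL propidium iodide. PI-positive percentage was measured by flow cytometry. Mean ± SEM, with unpaired t test.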

The target is the same in test [6]. The test can be described thus: Inhibition of MCL1 in wild-type MEF assessed as induction of BAX/BAK-dependent cell death at 16 uM after 15 hrs by propidium iodide staining-based flow cytometric analysis relative to control. Put shortly: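 Wild-type and Bax/Bak double-knockout MEFs grown in DMEM with 10% FBS, seeded at 0.5 × 10^6 cells/well and left to adhere. Exposed 15 h to compound, harvested, PBS-washed, stained with 0.025 mg/mL propidium iodide. PI-positive percentage by flow cytometry; significance by unpaired t test.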

For test [7], the system named is HL-60. The test can be described thus: Cytotoxicity against human HL60 cells assessed as intracellular ATP level after 3 days by CellTiterGlo assay. The class given is functional, cell-based. Put shortly:
(§3)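 Cells in RPMI 1640 with 10% FBS, plated at 0.5 × 10^6 cells/well and exposed to a range of compound concentrations for 3 days. Viability is read as intracellular ATP by CellTiter-Glo luminescence. Growth is expressed as percent of DMSO-treated cells, and IC50 is obtained by nonlinear regression.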

The target in test [8] is T2, Apoptosis regulator Bcl-2. The test can be described thus: Inhibition of BCL2 (unknown origin) overexpressed in E-mu-myc transgenic mouse lymphoma cells assessed as induction of cell death after 15 to 18 hrs by flow cytometric analysis. In kind it is cell-based. The method in brief:
as §1

A further test has as its system K562. The test can be described thus: Cytotoxicity against human K562 cells assessed as intracellular ATP level after 3 days by CellTiterGlo assay. The class given is functional, cell-based. The method in brief: as §3
The test system of test [9] is HL-60. The test can be described thus: Induction of apoptosis in human HL60 cells assessed as caspase-3 activation after 20 hrs by DEVD-AFC-based fluorometric assay. In kind it is functional, cell-based. The method in brief: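 HL-60 cells were seeded at 0.5 × 10^6 cells/well and exposed to graded compound concentrations for 20 h. Caspase-3 activity was measured by fluorometric kit assay with DEVD-AFC substrate. Results are expressed as fold change over DMSO-treated cells.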

A further test has as its system MV4-11. Nature of the test: Cytotoxicity against human MV4-11 cells assessed as intracellular ATP level after 3 days by CellTiterGlo assay. The class given is functional, cell-based. Put shortly:
as §3
On the technique in general: In ATP-based viability assays light output follows the ATP content of the culture.

The subject of test [10] is HL-60. The test can be described thus: Induction of apoptosis in human HL60 cells after 20 hrs by annexin V-FITC and propidium iodide staining-based flow cytometric analysis. In kind it is functional, cell-based. The method in brief: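 HL-60 cells at 0.5 × 10^6 cells/well were exposed to compounds at several concentrations for 20 h, then washed in PBS and stained with annexin-V FITC plus PI. Flow cytometry was run within 1 h. Annexin+/PI− counts as early apoptosis and double positive as late. Some runs included a 1 h pretreatment with 100 μM Z-VAD-FMK.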

Test [11] concerns the target Induced myeloid leukemia cell differentiation protein Mcl-1 homolog (Mus musculus) (UniProt P97287). Nature of the test: Inhibition of MCL1 in BAX/BAK double knock out MEF assessed as induction of cell death at 16 uM after 15 hrs by propidium iodide staining-based flow cytometric analysis relative to control. The method in brief:
as §2

Test [12] has as its target T2, Apoptosis regulator Bcl-2. Nature of the test: Displacement of Flu-BID/FAM-BID from His-tagged BCL2 (1 to 202) (unknown origin) expressed in Escherichia coli BL21(DE3) after 3 hrs by fluorescence polarization assay.

The source made the active and inactive calls. The calls are words filed in the database; no cut-off is given here.

T2 sequence (P10415 whole entry): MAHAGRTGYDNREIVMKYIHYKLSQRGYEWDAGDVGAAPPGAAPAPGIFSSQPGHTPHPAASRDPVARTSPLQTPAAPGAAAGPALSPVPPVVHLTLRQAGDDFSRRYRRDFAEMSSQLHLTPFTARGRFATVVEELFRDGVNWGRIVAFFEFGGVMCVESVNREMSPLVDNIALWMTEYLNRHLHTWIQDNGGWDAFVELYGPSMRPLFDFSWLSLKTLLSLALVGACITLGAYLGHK
Induced myeloid leukemia cell differentiation protein Mcl-1 homolog (Mus musculus), sequence (P97287 whole entry): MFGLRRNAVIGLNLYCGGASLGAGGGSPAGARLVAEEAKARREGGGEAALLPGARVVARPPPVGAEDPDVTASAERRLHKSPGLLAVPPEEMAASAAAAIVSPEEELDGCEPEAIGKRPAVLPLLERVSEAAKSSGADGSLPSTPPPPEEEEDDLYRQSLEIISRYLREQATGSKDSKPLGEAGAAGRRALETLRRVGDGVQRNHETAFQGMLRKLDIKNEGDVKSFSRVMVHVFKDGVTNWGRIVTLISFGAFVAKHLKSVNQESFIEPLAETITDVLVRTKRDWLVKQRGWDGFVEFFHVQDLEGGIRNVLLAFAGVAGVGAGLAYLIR
Bcl-2-like protein 1, sequence (Q07817 whole entry): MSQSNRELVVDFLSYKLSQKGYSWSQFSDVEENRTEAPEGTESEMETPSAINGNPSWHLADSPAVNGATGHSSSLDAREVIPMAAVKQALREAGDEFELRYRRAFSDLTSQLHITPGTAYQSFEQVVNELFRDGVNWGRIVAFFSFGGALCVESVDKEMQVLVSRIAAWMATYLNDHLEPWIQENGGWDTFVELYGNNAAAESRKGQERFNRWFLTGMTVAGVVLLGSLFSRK
T1 sequence (Q07820 whole entry): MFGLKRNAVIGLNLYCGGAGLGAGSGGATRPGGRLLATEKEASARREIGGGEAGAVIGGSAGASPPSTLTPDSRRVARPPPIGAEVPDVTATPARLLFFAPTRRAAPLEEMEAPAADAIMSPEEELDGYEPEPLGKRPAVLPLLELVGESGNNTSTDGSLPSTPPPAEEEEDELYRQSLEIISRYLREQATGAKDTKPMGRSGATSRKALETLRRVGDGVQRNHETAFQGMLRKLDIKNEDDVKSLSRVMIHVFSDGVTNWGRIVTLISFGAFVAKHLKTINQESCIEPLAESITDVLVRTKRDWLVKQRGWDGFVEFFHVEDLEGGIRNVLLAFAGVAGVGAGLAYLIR

Broadly, the IC50 is the concentration that gives 50% inhibition. In the case of `Cc1cs/c(=N\C2CCCCC2)n1/N=C/c1ccc(O)c(O)c1O`, the IC50 on Bcl-2-like protein 1 is greater than 50 µM; in test [1], 4.72 µM.

The inhibition is how much of the control response was suppressed. With `CC1(C)CCC(c2ccc(Cl)cc2)=C(CN2CCN(c3ccc(C(=O)NS(=O)(=O)c4ccc(N[C@H](CCN5CCOCC5)CSc5ccccc5)c(S(=O)(=O)C(F)(F)F)c4)cc3)CC2)C1`, the inhibition entry in [2] was “Active”. Also, in [3], the inhibition entry is “inactive”.

For orientation: Ki means a measure of affinity in units of concentration, obtained from inhibition or displacement. On to `O=C(O)CSc1cc(NS(=O)(=O)c2ccc(Oc3ccccc3)cc2)c2ccccc2c1O`, for which, in the test on HL-60 [4], the result was Active. Also, the inhibition entry is “Dose-dependent effect” in [5], 61% in test [6] and 23% in [11]. In addition, the Ki worked out at 10.6 µM on Bcl-2-like protein 1 and 7.56 µM in test [12]. Also, the Activity result in the test on HL-60 [7], in the test on K562, in the test on HL-60 [9], with MV4-11 and with HL-60 [10] was “Dose-dependent effect” throughout. The inhibition result in test [8] is “inactive”.
